From ChEMBL document CHEMBL1126270, “Synthesis of 3-[(2,3-dihydro-1,1,3-trioxo-1,2-benzisothiazol-2-yl)alkyl] 1,4-dihydropyridine-3,5-dicarboxylate derivatives as calcium channel modulators” (J Med Chem, 1992)
pIC50: −log10 of the molar value.

What was measured:
Oryctolagus cuniculus [1] = species: Oryctolagus cuniculus; test: Inhibition of electrically stimulated rabbit left atria contraction; format: functional
Procedure, shortened: (§1)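 Rabbit left atria electrically driven (1 Hz, 10 ms, twice threshold voltage), equilibrated 1–1.5 h. Compounds added cumulatively (10^-10–10^-6 M), diluted from DMSO stocks into Krebs–Henseleit, final DMSO <0.1%. Isometric force recorded; IC50 from contractile force relative to initial control values, with 95% confidence limits.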

Oryctolagus cuniculus [2] = species: Oryctolagus cuniculus; test: Relative potency evaluated (relative potency = IC50 of compound / IC50 of nifedipine) in rabbit; format: functional
Oryctolagus cuniculus [3] = species: Oryctolagus cuniculus; test: Recovery of the initial contraction of rabbit aortic strips, blocked at 10e-7 M concentration.; conditions: Aorta
Oryctolagus cuniculus [4] = species: Oryctolagus cuniculus; test: Blockade of calcium-evoked contractions evaluated in depolarized rabbit aortic strips; format: functional; conditions: Aorta
Procedure, shortened: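 Male New Zealand rabbit thoracic aorta, helicoidal strips, 2.5 g preload, Krebs–bicarbonate, 37 °C, 95% O2/5% CO2, pH 7.4. After 1 h equilibration, depolarized with 35 mM K+; 1.5 mM Ca2+ added 10 min later, repeated until reproducible. Compound at increasing concentrations from 20 min before and during Ca2+ addition; responses normalized to initial tension; IC50 by Finney method.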

[5] = target: T1, Voltage-dependent L-type calcium channel subunit alpha-1C (Oryctolagus cuniculus, UniProt P15381); test: Selectivity index was measured as the IC50 needed to depress the heart beat divided by IC50 needed to block [Ca2+] contractions in rabbit aortic strips; format: functional, tissue-based, Aorta
Oryctolagus cuniculus [6] = species: Oryctolagus cuniculus; test: Maximum contractile force in rabbit aorta strips; format: functional
Procedure, shortened: (§2)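 Rabbit aortic strips, after equilibration in Ca2+-free Krebs, switched to buffer with 10 mM K+. Repeated 1.5 mM Ca2+ pulses until reproducible. Increasing compound concentrations each given 10 min before a further 1.5 mM Ca2+ pulse. Maximum contractile force (mg) taken as vasoconstrictor effect; data as mean ± SEM at 10^-6 M.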

Oryctolagus cuniculus [7] = species: Oryctolagus cuniculus; test: Compound was evaluated for contraction on Electrically driven Rabbit left atria. at 10e-7 M; format: functional
Oryctolagus cuniculus [8] = species: Oryctolagus cuniculus; test: Compound was tested in vitro for its effect on maximum contractile force in rabbit aorta strips; format: functional; procedure, shortened: as §2
Oryctolagus cuniculus [9] = species: Oryctolagus cuniculus; test: Compound was evaluated for contraction on Electrically driven Rabbit left atria. at 10e-6 M; format: functional
Rattus norvegicus [10] = test: Effect (iv, 100 ug/kg) on diastolic blood pressure in anesthetized normotensive rat; format: functional, Artery
Procedure, shortened: (§3)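 Male Wistar rats, 290 ± 30 g, pentobarbitone anesthesia (70 mg/kg ip), tracheal cannulation. Carotid arterial pressure recorded, dosing via femoral vein. Bolus iv of 0.1 mg/kg in PEG-400 (0.1 mL/kg); effects recorded continuously for 15 min; peak rise in mmHg above basal.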

Oryctolagus cuniculus [11] = species: Oryctolagus cuniculus; test: Compound was evaluated for contraction on Electrically driven Rabbit left atria. at 10e-8 M; format: functional
Rattus norvegicus [12] = species: Rattus norvegicus; test: Compound evaluated for reducing diastolic blood pressure in normotensive rats.; format: functional, Artery
Rattus norvegicus [13] = test: Effect (iv, 100 ug/kg) on systolic blood pressure in anesthetized normotensive rat; format: functional, Artery; procedure, shortened: as §3
Oryctolagus cuniculus [14] = species: Oryctolagus cuniculus; test: Inhibition of electrically stimulated rabbit left atria contraction.; format: functional; procedure, shortened: as §1
Rattus norvegicus [15] = species: Rattus norvegicus; test: Compound evaluated for reducing diastolic blood pressure in spontaneously hypertensive rats.; format: functional; conditions: Artery
Procedure, shortened: (§4)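 Anesthetized (pentobarbitone 70 mg/kg ip) Okamoto SHR, 290 ± 30 g; carotid pressure, femoral vein dosing. Cumulative increasing iv bolus doses of 1, 3, 6, 10, 20, 30 µg/kg in PEG-400 (0.1 mL/kg), each recorded 15 min; ED25 for lowering SBP and DBP and duration of hypotensive action estimated.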

Rattus norvegicus [16] = test: Systolic blood pressure after administration of a single oral dose (20 mg/kg) in spontaneously hypertensive rats; format: functional
Procedure, shortened: (§5)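 Conscious SHR trained 2 weeks, warmed at 31 ± 1 °C for 2 h; tail plethysmography SBP, mean of five readings; only rats above 170 mmHg used. After 24 h fasting, 20 mg/kg by gavage in 20% PEG-400/0.5% methylcellulose (10 mL/kg); SBP change read 1 h post-dose, n = 12.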

Rattus norvegicus [17] = species: Rattus norvegicus; test: Duration of action in spontaneously hypertensive rats.; format: functional; procedure, shortened: as §4
Rattus norvegicus [18] = species: Rattus norvegicus; test: Reducing systolic blood pressure in spontaneously hypertensive rats.; format: functional; conditions: Artery; procedure, shortened: as §5
Rattus norvegicus [19] = species: Rattus norvegicus; test: Compound evaluated for reducing diastolic blood pressure normotensive rats.; format: functional, Artery
Rattus norvegicus [20] = test: Systolic blood pressure after administration of a single oral dose (20 mg/kg) in spontaneously hypertensive rats.; format: functional; procedure, shortened: as §5
Oryctolagus cuniculus [21] = species: Oryctolagus cuniculus; test: Relative potency was evaluated. (relative potency = IC50 of compound / IC50 of nifedipine); format: functional
[22] = target: T1, Voltage-dependent L-type calcium channel subunit alpha-1C; conditions: rabbit, Aorta
[23] = target: T1, Voltage-dependent L-type calcium channel subunit alpha-1C; test: Blockade of calcium-evoked contractions in depolarized aortic strips; format: functional, tissue-based, Aorta
Rattus norvegicus [24] = test: Systolic blood pressure after administration of a single oral dose (20 mg/kg); format: functional
Procedure, shortened: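 Conscious SHR trained for 2 weeks; systolic pressure by tail plethysmography after 2 h at 31 ± 1 °C, each reading the mean of five determinations. Only rats with basal >170 mmHg were used. After 24 h fasting, dosed by gavage in 20% PEG-400 in 0.5% aqueous methylcellulose (10 mL/kg). % change from basal at 1 h; mean ± SE, n = 12.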

Rattus norvegicus [25] = species: Rattus norvegicus; test: Compound evaluated for reducing diastolic blood pressure spontaneously hypertensive rats.; format: functional; conditions: Artery
Procedure, shortened: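 Male SHR (Okamoto strain, 290 ± 30 g) under sodium pentobarbitone anaesthesia (70 mg/kg ip) with tracheal cannulation. Arterial pressure recorded from the left carotid artery. Bolus iv via right femoral vein in PEG-400 (0.1 mL/kg), cumulative doses of 1, 3, 6, 10, 20 and 30 μg/kg, each followed for 15 min. ED25 for lowering diastolic pressure estimated.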

T1 sequence (P15381 whole entry): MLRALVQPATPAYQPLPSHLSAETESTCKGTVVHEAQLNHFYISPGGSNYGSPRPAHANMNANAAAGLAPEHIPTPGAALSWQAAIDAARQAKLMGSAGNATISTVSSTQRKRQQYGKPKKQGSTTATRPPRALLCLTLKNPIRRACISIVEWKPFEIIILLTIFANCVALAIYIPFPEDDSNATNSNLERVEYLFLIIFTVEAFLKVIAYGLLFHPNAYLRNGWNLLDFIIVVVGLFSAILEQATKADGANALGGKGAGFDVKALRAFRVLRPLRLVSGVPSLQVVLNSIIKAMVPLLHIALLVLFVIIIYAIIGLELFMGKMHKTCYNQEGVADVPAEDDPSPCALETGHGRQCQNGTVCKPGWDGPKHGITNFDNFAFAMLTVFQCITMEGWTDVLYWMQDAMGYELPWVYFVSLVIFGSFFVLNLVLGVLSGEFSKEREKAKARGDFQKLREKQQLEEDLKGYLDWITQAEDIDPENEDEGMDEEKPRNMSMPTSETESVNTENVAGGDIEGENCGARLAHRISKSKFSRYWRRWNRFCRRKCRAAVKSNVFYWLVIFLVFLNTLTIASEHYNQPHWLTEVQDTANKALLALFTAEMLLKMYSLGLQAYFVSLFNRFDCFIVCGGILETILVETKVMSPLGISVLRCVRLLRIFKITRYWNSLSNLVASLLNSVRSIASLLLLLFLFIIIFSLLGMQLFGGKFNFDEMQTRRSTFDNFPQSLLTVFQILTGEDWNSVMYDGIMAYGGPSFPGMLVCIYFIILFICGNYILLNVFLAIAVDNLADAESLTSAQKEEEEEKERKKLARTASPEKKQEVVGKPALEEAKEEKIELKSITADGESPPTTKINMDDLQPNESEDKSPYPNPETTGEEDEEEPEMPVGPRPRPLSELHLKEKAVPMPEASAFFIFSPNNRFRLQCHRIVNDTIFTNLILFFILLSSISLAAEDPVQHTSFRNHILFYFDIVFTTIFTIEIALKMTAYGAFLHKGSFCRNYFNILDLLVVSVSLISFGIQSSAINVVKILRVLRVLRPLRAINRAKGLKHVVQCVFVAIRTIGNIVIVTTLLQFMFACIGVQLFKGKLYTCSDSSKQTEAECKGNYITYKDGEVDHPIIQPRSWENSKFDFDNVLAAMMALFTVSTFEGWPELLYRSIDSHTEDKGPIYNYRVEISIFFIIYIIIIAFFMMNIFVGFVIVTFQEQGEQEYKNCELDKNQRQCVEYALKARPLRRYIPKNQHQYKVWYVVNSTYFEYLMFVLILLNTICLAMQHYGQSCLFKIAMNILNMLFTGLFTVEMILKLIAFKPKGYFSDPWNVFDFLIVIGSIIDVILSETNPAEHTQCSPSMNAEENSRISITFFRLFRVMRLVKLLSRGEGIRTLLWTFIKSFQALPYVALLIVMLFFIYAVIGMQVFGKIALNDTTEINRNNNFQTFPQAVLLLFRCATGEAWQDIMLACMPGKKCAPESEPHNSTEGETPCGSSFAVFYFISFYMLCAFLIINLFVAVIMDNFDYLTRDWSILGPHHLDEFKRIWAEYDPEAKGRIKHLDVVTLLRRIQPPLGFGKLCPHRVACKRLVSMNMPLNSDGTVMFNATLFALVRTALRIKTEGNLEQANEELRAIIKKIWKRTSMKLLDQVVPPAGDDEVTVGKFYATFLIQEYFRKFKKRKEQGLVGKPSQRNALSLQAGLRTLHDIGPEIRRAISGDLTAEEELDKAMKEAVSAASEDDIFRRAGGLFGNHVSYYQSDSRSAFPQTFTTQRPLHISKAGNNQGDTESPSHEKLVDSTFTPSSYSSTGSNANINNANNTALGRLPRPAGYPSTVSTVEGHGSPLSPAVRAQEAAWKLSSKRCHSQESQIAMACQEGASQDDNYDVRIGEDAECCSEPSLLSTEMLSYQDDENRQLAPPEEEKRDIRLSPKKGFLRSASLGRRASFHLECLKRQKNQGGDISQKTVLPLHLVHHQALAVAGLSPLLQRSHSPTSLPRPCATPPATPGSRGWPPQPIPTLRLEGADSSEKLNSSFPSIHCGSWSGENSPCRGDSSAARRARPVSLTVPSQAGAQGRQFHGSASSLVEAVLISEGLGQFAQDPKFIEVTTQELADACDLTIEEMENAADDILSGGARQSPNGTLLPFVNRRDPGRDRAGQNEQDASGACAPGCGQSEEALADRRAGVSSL

Structure (SMILES)	Relative potency (Oryctolagus cuniculus [2])	Recovery (Oryctolagus cuniculus [3])	pIC50 (Oryctolagus cuniculus [4])	Selectivity index [5]	Max contractile force (Oryctolagus cuniculus [6])	pIC50 (Oryctolagus cuniculus [14])	also measured
CCO/C(O)=C1\C(C)=NC(C)=C(C(=O)OCCN2C(=O)c3ccccc3S2(=O)=O)C1c1ccccc1C(F)(F)F (stereo not given)	5.8	14.5%	9.30	152			pIC50 (Oryctolagus cuniculus [1]): 7.13
CC1=NC(C)=C(C(=O)OCCN2C(=O)c3ccccc3S2(=O)=O)C(c2cccc([N+](=O)[O-])c2)/C1=C(\O)OCC1CCCO1 (stereo not given)	<0.1		6.97		570 mg		
CC1=NC(C)=C(C(=O)OCCN2C(=O)c3ccccc3S2(=O)=O)C(c2cccc([N+](=O)[O-])c2)/C1=C(\O)OCC1CCCCO1 (stereo not given)			< 6.00		1940 mg		Contraction (Oryctolagus cuniculus [7]): 129.6%; Max contractile activity (Oryctolagus cuniculus [8]): 1940 mg; Contraction (Oryctolagus cuniculus [9]): 141.2%; DBP (Rattus norvegicus [10]): 40; Contraction (Oryctolagus cuniculus [11]): 114%; DBP change (Rattus norvegicus [12]): 40%; SBP (Rattus norvegicus [13]): 58.1
CCO/C(O)=C1\C(C)=NC(C)=C(C(=O)OCCCN2C(=O)c3ccccc3S2(=O)=O)C1c1cccc(Cl)c1Cl (stereo not given)	1.6	0%	8.74	200		6.45	ED25 (Rattus norvegicus [15]): 0.012 mg/kg; SBP change (Rattus norvegicus [16]): 36%; Duration (Rattus norvegicus [17]): 2 min; ED25 (Rattus norvegicus [18]): 0.015 mg/kg
CC1=NC(C)=C(C(=O)OCCCN2C(=O)c3ccccc3S2(=O)=O)C(c2cccc(Cl)c2Cl)/C1=C(\O)OC(C)C (stereo not given)	1.4	0%	8.68	75		6.81	SBP change (Rattus norvegicus [16]): 11%
CC1=NC(C)=C(C(=O)OCCN2C(=O)c3ccccc3S2(=O)=O)C(c2cccc(Cl)c2Cl)/C1=C(\O)OC(C)(C)C (stereo not given)	1.3	0%	8.64	122		6.55	ED25 (Rattus norvegicus [15]): 0.011 mg/kg; SBP change (Rattus norvegicus [16]): 36%; Duration (Rattus norvegicus [17]): >15 min; ED25 (Rattus norvegicus [18]): 0.014 mg/kg
COC(=O)C1=C(C)NC(C)=C([N+](=O)[O-])C1c1ccccc1C(F)(F)F (stereo not given)					2570 mg		Contraction (Oryctolagus cuniculus [7]): 232.2%; Contraction (Oryctolagus cuniculus [9]): 471.4%; DBP (Rattus norvegicus [10]): 53.3; Contraction (Oryctolagus cuniculus [11]): 97.8%; SBP (Rattus norvegicus [13]): 100; DBP change (Rattus norvegicus [19]): 53.3%
CO/C(O)=C1\C(C)=NC(C)=C(C(=O)OCCCN2C(=O)c3ccccc3S2(=O)=O)C1c1cccc(Cl)c1Cl (stereo not given)	3.6	0%	9.10	686			pIC50 (Oryctolagus cuniculus [1]): 6.28; ED25 (Rattus norvegicus [15]): 0.01 mg/kg; SBP change (Rattus norvegicus [16]): 35%; Duration (Rattus norvegicus [17]): >15 min; ED25 (Rattus norvegicus [18]): 0.012 mg/kg
CC1=NC(C)=C(C(=O)OCCN2C(=O)c3ccccc3S2(=O)=O)C(c2ccccc2C(F)(F)F)/C1=C(\O)OC(C)C (stereo not given)	2.5	0.5%	9.00	103		6.99	ED25 (Rattus norvegicus [15]): 0.008 mg/kg; Duration (Rattus norvegicus [17]): >15 min; SBP change (Rattus norvegicus [20]): 37%; ED25 (Rattus norvegicus [18]): 0.009 mg/kg
CC1=NC(C)=C(C(=O)OCN2C(=O)c3ccccc3S2(=O)=O)C(c2ccccc2[N+](=O)[O-])/C1=C(\O)OCC1CCCO1 (stereo not given)		44.5%				6.54	Relative potency (Oryctolagus cuniculus [21]): 0.1; T1/2 [22]: 8.7 min; pIC50 [23]: 7.42
CC1=NC(C)=C(C(=O)OCCN2C(=O)c3ccccc3S2(=O)=O)C(c2ccccc2[N+](=O)[O-])/C1=C(\O)OCC1CCCCO1 (stereo not given)			< 6.00		990 mg		
CC1=NC(C)=C(C(=O)OCCN2C(=O)c3ccccc3S2(=O)=O)C(c2cccc(Cl)c2Cl)/C1=C(\O)OC(C)C (stereo not given)	10	0%	9.52	2744		6.16	SBP change (Rattus norvegicus [16]): 8%
CO/C(O)=C1\C(C)=NC(C)=C(C(=O)OCCN2C(=O)c3ccccc3S2(=O)=O)C1c1ccccc1Cl (stereo not given)			< 6.00		610 mg		
COC(=O)C1=C(C)NC(C)=C(C(=O)OC)C1c1ccccc1[N+](=O)[O-] [NIFEDIPINE]		71.6%				6.95	SBP change (Rattus norvegicus [24]): 35%; Duration (Rattus norvegicus [17]): 3 min; ED25 (Rattus norvegicus [25]): 0.031 mg/kg; ED25 (Rattus norvegicus [18]): 0.033 mg/kg
CC1=NC(C)=C(C(=O)OCN2C(=O)c3ccccc3S2(=O)=O)C(c2cccc([N+](=O)[O-])c2)/C1=C(\O)OCC1CCCO1 (stereo not given)		27.2%					Relative potency (Oryctolagus cuniculus [21]): 0.1; T1/2 [22]: 9.6 min; pIC50 [23]: 7.60
CC1=NC(C)=C(C(=O)OCCN2C(=O)c3ccccc3S2(=O)=O)C(c2cccc([N+](=O)[O-])c2)/C1=C(\O)OC(C)C (stereo not given)	9.7	0%	9.52	137		7.43	SBP change (Rattus norvegicus [20]): 20%
CC1=NC(C)=C(C(=O)OCCN2C(=O)c3ccccc3S2(=O)=O)C(c2ccccc2Cl)/C1=C(\O)OCC1CCCCO1 (stereo not given)	<0.1		6.46		510 mg		
CO/C(O)=C1\C(C)=NC(C)=C(C(=O)OCCN2C(=O)c3ccccc3S2(=O)=O)C1c1ccccc1C(F)(F)F (stereo not given)			< 6.00		420 mg		
CC1=NC(C)=C(C(=O)OCCCN2C(=O)c3ccccc3S2(=O)=O)C(c2ccccc2C(F)(F)F)/C1=C(\O)OCC1CCCCO1 (stereo not given)	2.1	5%	8.85	121			pIC50 (Oryctolagus cuniculus [1]): 6.77
CC1=NC(C)=C(C(=O)OCN2C(=O)c3ccccc3S2(=O)=O)C(c2ccccc2Cl)/C1=C(\O)OCC1CCCO1 (stereo not given)							Relative potency (Oryctolagus cuniculus [21]): 0.3; pIC50 [23]: 8.00
CC1=NC(C)=C(C(=O)OCCCN2C(=O)c3ccccc3S2(=O)=O)C(c2ccccc2[N+](=O)[O-])/C1=C(\O)OC(C)C (stereo not given)	2.4	0.2%	8.92	15			pIC50 (Oryctolagus cuniculus [1]): 7.73
CC1=NC(C)=C(C(=O)OCCN2C(=O)c3ccccc3S2(=O)=O)C(c2cccc([N+](=O)[O-])c2)/C1=C(\O)OC(C)(C)C (stereo not given)	1.8	0%	8.80	72			pIC50 (Oryctolagus cuniculus [1]): 6.94; SBP change (Rattus norvegicus [20]): 25%
